Assay outcomes: PubChem BioAssay, The Scripps Research Institute Molecular Screening Center
TCR-CD3 inh = blocks the human TCR-CD3 interaction | TAMRA-labeled TCR probe fluorescence, biochemical | inhibition, % at 9.4 µM | hit rate 0.37% among 360,000 | AID 651800; in the data active = inhibition above about 19%;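 also: recombinant mutant TCR 2C K166C tagged with TAMRA read by polarization; 0% = receptor in buffer alone and 100% = receptor with positive control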
ABHD4 inh = ABHD4 (mouse) inhibition, primary FP screen; Q8VD66; purified mABHD4, FP-Rh probe fluorescence polarization; inhibition, % at 8.92 µM; hit rate 0.54% among 370,000; AID 720543;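 active = inhibition exceeding the mean over every tested compound plus 3 SD, cut at about 30% in these data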;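 also: 0% = plate median of compound wells and 100% = S159A mutant with DMSO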
Target sequence (Q8VD66 whole entry, looked up): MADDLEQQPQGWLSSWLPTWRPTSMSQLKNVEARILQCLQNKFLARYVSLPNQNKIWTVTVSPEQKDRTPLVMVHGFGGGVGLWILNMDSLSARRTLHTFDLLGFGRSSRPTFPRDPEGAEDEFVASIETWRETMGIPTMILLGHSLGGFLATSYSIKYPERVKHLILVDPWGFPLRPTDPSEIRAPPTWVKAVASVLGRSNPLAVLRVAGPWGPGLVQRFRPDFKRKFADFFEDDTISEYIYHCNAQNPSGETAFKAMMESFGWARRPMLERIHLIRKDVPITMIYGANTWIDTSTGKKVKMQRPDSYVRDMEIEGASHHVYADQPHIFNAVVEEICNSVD
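System: mouse ABHD4 enzyme, wild type / Medium: HEPES pH 7.0, NaCl, Pluronic buffer / Reagent: FP-Rh activity-based fluorescent probe / Control set: S159A mutant high control, sample median low control / Detection: fluorescence polarization with parallel and perpendicular emission, 525/598 nm / Schedule: 45 min + 60 min at 25 °C / Compound dosing: 8.92 µM, single dose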
SIAE primary = inhibitors of human sialic acid acetylesterase SIAE | inhibition, % at 9.66 µM | AID 1053197 | SIAE FP-Rh probe binding, fluorescence polarization | hit rate 0.69% among 370,000;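 active = inhibition above a cutoff: mean of compounds within the control limits plus 3 SD of those, cut at about 17% in these data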;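 also: 0% = plate median of compound wells and 100% = probe without SIAE protein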
HTRA1 inhibitor = blocks human HTRA1 serine peptidase. Q92743. recombinant HTRA1, FP-rhodamine activity-based probe, fluorescence polarization. inhibition, % at 5.96 µM. hit rate 0.5% among 340,000; in the data active = inhibition above about 36%;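 also: 0% = enzyme with DMSO and 100% = wells lacking enzyme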
Fam108B counter = Fam108B inhibition, counter-screen for RBBP9 inhibitors | hit rate 0.33% among 300,000 | recombinant Fam108B, FP-Rh probe fluorescence polarization | inhibition, % at 9.51 µM | AID 1947;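 active = inhibition above the screen mean inhibition plus 3 SD, computed separately per campaign, cut at about 18% in these data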;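 also: inhibitors lower polarization as less probe binds the enzyme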
PME-1 inh = blocks human protein phosphatase methylesterase 1 | recombinant PME-1, FP-Rh probe fluorescence polarization | hit rate 0.53% among 320,000 | inhibition, % at 5.9 µM | Q9Y570 | AID 2130;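 active = inhibition above the campaign mean of all compounds plus 3 SD, cut at about 26% in these data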;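 also: competitive labeling of PME-1 active site by serine hydrolase directed probe; 0% = PME-1 with DMSO and 100% = wells lacking PME-1 enzyme; inhibitors block probe labeling so polarization falls and inhibition rises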
Target sequence (Q9Y570 whole entry, looked up): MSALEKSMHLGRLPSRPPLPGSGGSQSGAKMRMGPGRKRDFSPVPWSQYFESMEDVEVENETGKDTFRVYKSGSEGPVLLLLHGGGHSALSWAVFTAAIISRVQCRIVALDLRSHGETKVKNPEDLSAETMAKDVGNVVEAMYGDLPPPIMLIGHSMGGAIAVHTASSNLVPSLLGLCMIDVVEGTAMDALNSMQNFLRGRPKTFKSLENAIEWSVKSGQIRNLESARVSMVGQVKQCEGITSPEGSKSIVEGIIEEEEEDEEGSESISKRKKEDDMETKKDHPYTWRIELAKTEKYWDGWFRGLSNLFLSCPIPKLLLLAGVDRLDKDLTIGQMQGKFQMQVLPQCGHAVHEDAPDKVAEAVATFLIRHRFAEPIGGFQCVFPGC
SIAE inh conf = human SIAE inhibition, confirmation; shares compounds with SIAE primary; SIAE FP-Rh activity-based probe, fluorescence polarization; inhibition, % at 9.66 µM; hit rate 13% among 2,300; AID 1117263;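 active = mean inhibition of the replicates above the hit cutoff set in the primary screen, cut at about 17% in these data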;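 also: 0% = SIAE with DMSO and probe and 100% = probe without SIAE; inhibitors lower polarization as more probe stays unbound to SIAE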
The depositor's hits bear a star; x = not tested or not shown. Hits are enriched below; roughly 1.8% of the tested compounds scored in any of these assays.

SMILES	TCR-CD3 inh	ABHD4 inh	SIAE primary	HTRA1 inhibitor	Fam108B counter	PME-1 inh	SIAE inh conf
O=C(Cc1ccc(F)cc1)N1CCN(c2ccc([N+](=O)[O-])cc2)CC1	3.8	-1.9	20.4*	6.0	x	x	5.2
COc1ccc(Cc2ccccc2C(=O)O)cc1	-4.0	1.1	0.3	0.9	x	x	x
CN(C(=O)CNC(=O)c1ccccc1OCC(=O)Nc1ccc(I)cc1)c1ccccc1	x	-5.5	-1.3	x	x	x	x
COc1cc(-c2nc3ccccn3c2/N=C/c2cc(OC)c(OC)c(OC)c2)ccc1O	1.4	6.0	28.2*	-3.8	3.8	0.3	16.0
CCOC(=O)[C@]12CCCC=C1N(Cc1ccc(OC)cc1)C(=O)[C@@H]2CC(=O)NCc1ccc(C)o1	x	3.5	0.5	x	x	x	x
O=C(NCCN1CCC(Cc2ccccc2)CC1)C1CCCN(S(=O)(=O)c2ccc([N+](=O)[O-])cc2)C1 (configuration not stated)	x	4.6	-2.8	x	x	x	x
Cc1ccc(-c2nc(Nc3ccc(N4CCOCC4)cc3)c3ccccc3n2)cc1	-4.1	1.7	20.8*	x	8.9	3.4	14.0
CC(=O)N1CCN(C2c3cccc4cccc(c34)C2NS(=O)(=O)c2ccccc2)CC1 (configuration not stated)	-1.6	-3.6	24.4*	3.3	-7.9	-1.2	-2.5
CCN1CCc2c(OCC(=O)N3CCC(C)CC3)cccc2C1=O	3.7	-1.2	-5.1	9.3	-1.3	-3.1	x
COc1ccc(-c2noc(C3CCCN(C(=O)Nc4cc(C)cc(C)c4)C3)n2)cc1 (configuration not stated)	x	-8.3	-1.1	x	x	x	x
Cc1ccn2cc(-c3ccc(Br)cc3)nc2c1	6.6	2.9	17.2*	-7.2	12.8	0.0	-1.0
Cc1cc(/C([O-])=C(/C(=S)Nc2ccc(F)cc2)[n+]2ccccc2)c(C)n1-c1ccc(F)cc1	2.4	22.3	7.4	25.7	-1.9	-5.1	x
COc1ccc(NC(=O)/C=C/c2cc(OC)c(OC)c(OC)c2)cn1	2.0	4.3	21.3*	3.3	-6.5	-5.4	3.0
COc1ccc(OC)c2c1C(=O)c1ccccc1C2=O	-5.6	17.1	23.6*	x	15.6	27.7*	10.4
COc1ccc(-n2nnc3c(=O)n(C/C=C/c4ccccc4)cnc32)cc1	-6.6	4.2	20.6*	0.6	-0.5	-2.2	-3.4
COc1ccc(OC)c(Nc2nc(NCc3ccco3)c3ccccc3n2)c1	6.3	15.0	17.7*	23.0	11.8	24.6	10.5
O=C(C[n+]1cccc2ccccc21)c1ccc(Br)cc1	-4.5	1.5	20.3*	-1.9	-1.5	-2.4	-4.3
COCCNc1nc(NCc2cccc(OC)c2)c2sc(-c3ccccc3)cc2n1	-4.8	27.5	34.5*	x	x	x	30.6*
Cc1c(C(=O)N2CCCCC2)c(S(=O)(=O)N(C)Cc2ccco2)c(C)n1C	-5.4	-5.0	-0.3	10.8	-1.8	2.0	x
C[C@]12CCC(=O)C=C1C=C[C@@H]1[C@@H]2CC[C@@]2(C)[C@H]1CC[C@@]21CCC(=O)O1	-4.4	1.2	19.3*	0.1	x	x	0.6
O=C(O)c1ccc(CN2C(=O)c3cccc4c([N+](=O)[O-])ccc(c34)C2=O)cc1	x	x	x	-6.2	x	x	x
O=C(CCn1nnc(-c2cccs2)n1)NCc1ccco1	x	-3.0	-6.0	x	x	x	x
CCOC(=O)C(C)N1CC(=O)N(c2ccccc2)C1=O (configuration not stated)	4.8	-1.5	17.6*	0.3	-1.8	-1.5	2.4
CCC(C)NC(=O)CS(=O)Cc1nc(-c2cccc(C)c2)oc1C (configuration not stated)	-6.4	-0.7	25.3*	-0.1	1.2	-1.6	1.0
CC1(C)CC2CN(Cc3ccccc3)S(=O)(=O)N2C1 (configuration not stated)	x	-3.9	5.5	x	x	x	x
SMILES	TCR-CD3 inh	ABHD4 inh	SIAE primary	HTRA1 inhibitor	Fam108B counter	PME-1 inh	SIAE inh conf
CCOC(=O)C1=C(C)NC2=C(C(=O)c3ccccc32)C1c1cccc2ccccc12 (configuration not stated)	3.4	20.9	7.0	-6.2	14.7	8.4	x
OC(c1ccc(CN2CCCCC2)cc1)c1ncc(-c2ccccc2)[nH]1 (configuration not stated)	-7.0	0.9	23.5*	x	x	x	-0.6
Cc1cc(OC(=O)c2cc(F)c(F)cc2Cl)nc(C)n1	-0.8	6.8	19.4*	7.2	2.5	-4.2	2.6
COc1ccc(CCN2C(=O)CSC2c2ccc(F)cc2)cc1 (configuration not stated)	-13.5	-14.4	-13.2	-21.5	-0.5	-0.6	x
Cc1ccc(-c2nc(Nc3cccc(O)c3)c3ccccc3n2)cc1	-0.8	-54.7	-29.9	-105.6	0.7	-9.4	x
CCCC(=O)NC(c1ccccc1OC)c1ccc2cccnc2c1O (configuration not stated)	x	x	x	33.7	-1.4	5.3	x
Cc1cc(=O)[nH]c(SCC(=O)Nc2cccc(Cl)c2F)n1	x	-0.7	-0.6	x	x	x	x
CC1CN(S(=O)(=O)c2ccc(C(=O)NC3CCCCC3)cc2)CC(C)O1 (configuration not stated)	4.9	-0.2	18.2*	-7.3	x	x	1.4
Cc1sc(NC(=O)CS(=O)(=O)c2ccccc2)c(C(N)=O)c1C	5.7	-0.2	17.2*	4.1	-5.1	-0.3	1.2
O=C(Cc1c[nH]c2ccccc12)Nc1ccc(Nc2cccnc2)c(-c2cc(F)cc(F)c2)c1	5.0	7.9	14.6	x	x	x	x
CCN1C(=O)[C@H]2[C@@H](c3ccc(C)cc3)N3C(=O)N(c4cccc(Cl)c4)C(=O)[C@@]3(C)[C@H]2C1=O	6.6	0.7	22.6*	-8.0	-5.9	0.2	4.2
C[C@@H]1CCCN1c1cccc2c1S(=O)(=O)N(C1CC1)CCCO2	x	4.3	3.2	x	x	x	x
COc1ccccc1-c1cccc2c3c([nH]c12)[C@@H]1C[C@H]2[C@@H](CN1CC3)[C@H](C)ON2C	x	-0.3	8.0	x	x	x	x
CC(C)C[C@H]1COc2cc(Br)ccc2S(=O)(=O)N1Cc1cn(Cc2ccc(F)cc2)nn1	x	2.0	6.3	x	x	x	x
C[C@H]1CN([C@@H](C)CO)C(=O)CCCn2cc(nn2)CO[C@@H]1CN(C)C(=O)Oc1ccccc1	2.0	5.5	-1.1	x	x	x	x
COc1ccc(S[C@]2(C(=O)N3CCN(c4ncccn4)CC3)CC(=O)N(c3ccc(C#N)cc3)[C@@H]2c2ccc(OC)cc2)cc1	x	-13.5	-5.7	x	x	x	x
CC(=O)Nc1nc(C)c(-c2csc(Nc3cccc(C(C)=O)c3)n2)s1	-11.9	21.1	42.0*	11.7	12.9	16.9	64.7*
COC(OC)C12c3ccccc3C(c3ccccc31)C1C(=O)N(c3cccnc3)C(=O)C12 (configuration not stated)	-8.0	1.7	-1.0	2.9	0.9	3.0	x
Cc1cc(C)cc(N/C(N)=N/c2nc(C)cc(C)n2)c1	4.5	4.7	22.6*	0.6	-11.0	-0.2	1.9
